Assay [1] deals with T1, Anoctamin-1 (Mus musculus) (UniProt Q8BHY3).
T1 sequence (whole entry): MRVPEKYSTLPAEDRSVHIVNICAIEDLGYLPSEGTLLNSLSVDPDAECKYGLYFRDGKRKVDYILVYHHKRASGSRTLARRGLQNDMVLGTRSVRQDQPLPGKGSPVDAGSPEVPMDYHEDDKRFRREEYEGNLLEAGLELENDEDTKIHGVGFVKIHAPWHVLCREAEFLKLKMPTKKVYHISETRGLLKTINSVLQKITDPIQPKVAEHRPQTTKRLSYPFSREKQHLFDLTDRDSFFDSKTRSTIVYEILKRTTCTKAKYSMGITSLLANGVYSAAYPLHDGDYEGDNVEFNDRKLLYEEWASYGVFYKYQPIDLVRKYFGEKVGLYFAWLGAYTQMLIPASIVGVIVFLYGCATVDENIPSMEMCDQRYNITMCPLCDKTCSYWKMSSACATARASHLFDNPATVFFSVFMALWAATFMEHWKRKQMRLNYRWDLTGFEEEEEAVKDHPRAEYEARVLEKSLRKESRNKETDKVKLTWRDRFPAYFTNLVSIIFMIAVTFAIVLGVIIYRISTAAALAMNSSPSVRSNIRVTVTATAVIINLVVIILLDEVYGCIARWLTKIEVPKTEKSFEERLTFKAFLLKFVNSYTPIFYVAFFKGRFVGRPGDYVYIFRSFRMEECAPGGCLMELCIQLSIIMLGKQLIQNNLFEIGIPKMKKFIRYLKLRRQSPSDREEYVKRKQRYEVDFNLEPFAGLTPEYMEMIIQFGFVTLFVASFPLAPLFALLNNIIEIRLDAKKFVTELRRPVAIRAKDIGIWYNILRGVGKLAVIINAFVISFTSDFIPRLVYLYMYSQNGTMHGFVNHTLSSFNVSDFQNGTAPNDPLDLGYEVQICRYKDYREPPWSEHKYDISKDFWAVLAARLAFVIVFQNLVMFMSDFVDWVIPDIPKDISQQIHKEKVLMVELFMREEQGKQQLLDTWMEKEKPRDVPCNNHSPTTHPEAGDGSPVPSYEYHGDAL
Briefly: Inhibition of GFP-fused mouse ANO1 channel expressed in HEK293A cells assessed as inhibition of current amplitude at 10 uM at membrane potential of +80 mV by patch clamp electrophysiology assay. Format: cell-based. As to conditions: HEK293-A. In a few lines:
(§1)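 Whole-cell recording at room temperature in HEK293A cells transfected with GFP-mANO1, GFP-mANO2 or GFP-mTTYH1. 1 s ramps from +80 to -80 mV, holding potential -10 mV. For ANO1/ANO2: pipette CsCl 146 mM with Ca-EGTA-NMDG, pH 7.3; bath NaCl-based, pH 7.3. For TTYH1: Tris-aspartate pipette (pH 7.2) and Tris-HCl bath (pH 7.4), with […] and BaCl2 added to block K+ channels, and hypotonic (220 mOsm/kg) bath. Washout recordings assessed reversibility.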
Background: In patch-clamp work, channel activity is measured electrically.

Assay [2] has as its system U-251. The assay can be described thus: Inhibition of colony formation in human U251 cells at 3 uM incubated for 14 days by crystal violet dye based assay. Format: functional, cell-based. As to conditions: time 14.0 day. In a few lines:
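U251 cells, 1.0×10^3 per well, treated with compound (1, 3 or 10 μM) for 2 weeks at 37 °C, 5% CO2. Colonies stained 24 h with crystal violet in methanol/formaldehyde/PBS, washed, extracted with 10% acetic acid and read at A570 nm. Compared against DMSO control.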

The target of the next assay is T2, Anoctamin-1 (Mus musculus, UniProt Q8BHY3).
T2 sequence (Q8BHY3 whole entry): T1 sequence (whole entry)
The assay can be described thus: (§2) Inhibition of GFP-fused mouse ANO1 channel expressed in HEK293A cells assessed as inhibition of ATP-induced channel current amplitude at membrane potential of +80 mV by patch clamp electrophysiology assay. Format: cell-based, HEK293-A. In a few lines: as §1

Assay [3] deals with T1, Anoctamin-1 (Mus musculus). Described as §2. Format: cell-based. As to conditions: HEK293-A. In a few lines: as §1
Assay [4] concerns the target T1, Anoctamin-1 (Mus musculus). Briefly: Reversible inhibition of GFP-fused mouse ANO1 channel expressed in HEK293A cells assessed as channel current amplitude at 10 uM at membrane potential of +80 mV measured after drug wash-out by patch clamp electrophysiology assay. Format: cell-based. Also noted: scale not given: the % may be the effect or the level left. As to conditions: HEK293-A. In a few lines: as §1

The subject of assay [5] is U-251. The assay can be described thus: Inhibition of anchorage-independent colony formation in human U251 cells at 10 uM incubated for 14 days by crystal violet staining based soft agar colony formation assay. Format: functional, cell-based. As to conditions: time 14.0 day. In a few lines:
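Soft agar assay: 2.0×10^3 U251 cells in complete medium with 0.3% agar over a 0.6% bottom agar layer. Treated with compounds at 1-100 μM for 14 days, 37 °C, 5% CO2. Colonies stained with crystal violet for 24 h, whole wells photographed and colonies counted against DMSO control; n = 3.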

For assay [6], the system named is U-251. Briefly: Synergistic antiproliferative activity against human U251 cells assessed as combination index at compound:temozolomide concentration ratio of 1:1 in presence of temozolomide by Chou-Talalay method. Format: functional. The method, boiled down:
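U251 proliferation measured with CellTiter-Glo across full titrations of an ANO1 inhibitor combined with temozolomide. Combination index calculated by the Chou-Talalay method.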

Assay [7] relates to U-251. The assay can be described thus: Upregulation of E-cadherin protein expression in human U251 cells incubated for 18 hrs by Western blot analysis. Format: functional, cell-based. As to conditions: dose 1-10 µM. In a few lines: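 U251 cells (5×10^5) treated with compounds for 18 h, lysed in NP40 buffer with protease inhibitors. 25 μg lysate run on SDS-PAGE and blotted for E-cadherin, β-actin as loading control. Primary antibodies at 1:1000 (actin 1:10000). Bands quantified by densitometry; one-way ANOVA.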
(In general: Immunoblotting shows a protein as a band on a membrane.)

In assay [8] the test system is U-251. The assay can be described thus: Antiproliferative activity against human U251 cells overexpressing ANO1 assessed as reduction in cell viability in presence of temozolomide measured after 72 hrs by Celltiter-glo assay. Format: functional.
The target in assay [9] is T1, Anoctamin-1 (Mus musculus). Briefly: Irreversible inhibition of GFP-fused mouse ANO1 channel expressed in HEK293A cells assessed as inhibition of channel current amplitude at 10 uM at membrane potential of +80 mV measured after drug wash-out by patch clamp electrophysiology assay. As to conditions: HEK293-A. Format: cell-based. The method, boiled down: as §1

Active and inactive are the calls of the source. The calls are words filed in the database; no cut-off is given here.

For orientation: inhibition means the relative decrease from the control value, in per cent. For orientation: IC50 means the concentration at which inhibition is half-maximal. For orientation: GI50 means the concentration giving 50% growth inhibition.

For the compound `CC(C)(C)C(=O)Nc1sc2c(c1C(N)=O)CCC(C(C)(C)C)C2` (stereo unspecified), the figures for the inhibition in [1] and in assay [3] were 50.6% and “Dose-dependent effect”, respectively. In the assay on U-251 [2], the inhibition result was “Active”. Moreover, the 50% inhibitory concentration (IC50) at Anoctamin-1 came out at 2.56 µM. Besides, the Activity in [4] is 85.8%; in the assay on U-251 [7], “Dose-dependent effect”. Moreover, the inhibition entry with U-251 [5] is “inactive”. In addition, the CI in the assay with U-251 [6] amounted to 0.63. Moreover, in the assay with U-251 [8], the concentration for 50% growth inhibition (GI50) stood at 5.32 µM.
Take `NC(=O)c1c(NC(=S)NC(=O)c2ccc(Cl)cc2)sc2c1CCC2`: the inhibition in assay [1] is 57.6%; in [3] it was “Dose-dependent effect”. In addition, the inhibition entry (with U-251 [2]; in assay [9]) was “Active” throughout. Further, the IC50 on Anoctamin-1 was 1.75 µM. Besides, the inhibition entry in the assay on U-251 [5] was “inactive”. Moreover, the Activity entry with U-251 [7] is “Dose-dependent effect”.

For the origin of these results see ChEMBL document CHEMBL4706565, “Anti-glioma effects of 2-aminothiophene-3-carboxamide derivatives, ANO1 channel blockers” (Eur J Med Chem, 2020).
